Our source for the ED50, ID50 and IC50 values is ChEMBL document CHEMBL1122934, “Angiotensin-converting enzyme inhibitors. New orally active antihypertensive (mercaptoalkanoyl)- and [(acylthio)alkanoyl]glycine derivatives” (J Med Chem, 1985).

The test system of one experiment is Canis familiaris. As to the kind of experiment: Peroral dose required to inhibit angiotensin I induced vasopressor response in normotensive conscious dogs. It counts as functional. The settings on record: Canis lupus familiaris, po; read-out: ID50 (the source's name). The method, boiled down: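 Six conscious normotensive dogs; pressor response to angiotensin I 0.25 μg/kg iv. Inhibitor given orally at 0.01–1 mg/kg, vehicle 0.3 M KH₂PO₄ buffer, weekly intervals in a three-way crossover with vehicle control.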

The target of experiment [1] is T1, Angiotensin-converting enzyme (Rattus norvegicus) (UniProt P47820).
T1 sequence (whole entry): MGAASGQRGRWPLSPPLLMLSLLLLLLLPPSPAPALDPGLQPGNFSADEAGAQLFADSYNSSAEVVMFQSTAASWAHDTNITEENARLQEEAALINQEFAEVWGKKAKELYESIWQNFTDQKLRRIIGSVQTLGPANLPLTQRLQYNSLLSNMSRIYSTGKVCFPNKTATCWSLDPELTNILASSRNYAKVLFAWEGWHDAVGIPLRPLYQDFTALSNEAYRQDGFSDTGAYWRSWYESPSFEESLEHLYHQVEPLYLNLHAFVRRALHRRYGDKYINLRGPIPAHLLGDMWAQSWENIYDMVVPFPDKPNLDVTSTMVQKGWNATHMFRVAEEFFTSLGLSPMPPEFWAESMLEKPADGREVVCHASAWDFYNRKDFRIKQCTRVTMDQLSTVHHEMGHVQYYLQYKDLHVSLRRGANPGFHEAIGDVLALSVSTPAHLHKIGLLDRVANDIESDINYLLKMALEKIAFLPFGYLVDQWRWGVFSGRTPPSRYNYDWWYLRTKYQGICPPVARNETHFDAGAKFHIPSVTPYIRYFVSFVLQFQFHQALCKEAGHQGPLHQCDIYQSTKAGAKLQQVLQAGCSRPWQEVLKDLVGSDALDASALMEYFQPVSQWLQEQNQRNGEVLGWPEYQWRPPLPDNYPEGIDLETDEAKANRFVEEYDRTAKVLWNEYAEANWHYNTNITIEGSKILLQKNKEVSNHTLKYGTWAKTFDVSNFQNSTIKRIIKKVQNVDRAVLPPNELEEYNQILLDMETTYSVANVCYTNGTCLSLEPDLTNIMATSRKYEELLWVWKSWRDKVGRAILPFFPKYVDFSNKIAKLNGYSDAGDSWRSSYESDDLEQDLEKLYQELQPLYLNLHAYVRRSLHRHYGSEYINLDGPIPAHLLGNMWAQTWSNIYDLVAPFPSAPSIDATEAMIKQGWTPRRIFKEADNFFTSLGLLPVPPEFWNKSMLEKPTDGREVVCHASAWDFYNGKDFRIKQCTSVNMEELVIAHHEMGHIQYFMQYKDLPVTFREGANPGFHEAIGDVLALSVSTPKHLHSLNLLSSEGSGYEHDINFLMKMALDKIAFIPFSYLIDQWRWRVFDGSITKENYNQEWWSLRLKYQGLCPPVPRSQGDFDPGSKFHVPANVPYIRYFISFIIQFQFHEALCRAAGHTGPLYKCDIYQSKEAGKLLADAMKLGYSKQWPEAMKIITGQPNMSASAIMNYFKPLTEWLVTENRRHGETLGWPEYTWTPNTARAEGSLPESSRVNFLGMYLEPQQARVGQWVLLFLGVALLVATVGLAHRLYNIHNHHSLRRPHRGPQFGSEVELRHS
As to the kind of experiment: Peroral dose required to inhibit angiotensin I induced vasopressor response in normotensive conscious rats. It counts as functional. The essentials:
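Male normotensive rats with aortic and vena caval catheters, used ≥6 days later while restrained; angiotensins I and II 0.25 μg/kg iv every 10 min. One oral inhibitor dose in 0.5% gum tragacanth suspension; angiotensin I repeated every 10 min for ≥2 h. Maximum inhibition as % of initial response; ID50 from dose-response plot.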

Experiment [2] has as its target T2, Angiotensin-converting enzyme (Oryctolagus cuniculus, UniProt P12822).
T2 sequence (P12822 whole entry): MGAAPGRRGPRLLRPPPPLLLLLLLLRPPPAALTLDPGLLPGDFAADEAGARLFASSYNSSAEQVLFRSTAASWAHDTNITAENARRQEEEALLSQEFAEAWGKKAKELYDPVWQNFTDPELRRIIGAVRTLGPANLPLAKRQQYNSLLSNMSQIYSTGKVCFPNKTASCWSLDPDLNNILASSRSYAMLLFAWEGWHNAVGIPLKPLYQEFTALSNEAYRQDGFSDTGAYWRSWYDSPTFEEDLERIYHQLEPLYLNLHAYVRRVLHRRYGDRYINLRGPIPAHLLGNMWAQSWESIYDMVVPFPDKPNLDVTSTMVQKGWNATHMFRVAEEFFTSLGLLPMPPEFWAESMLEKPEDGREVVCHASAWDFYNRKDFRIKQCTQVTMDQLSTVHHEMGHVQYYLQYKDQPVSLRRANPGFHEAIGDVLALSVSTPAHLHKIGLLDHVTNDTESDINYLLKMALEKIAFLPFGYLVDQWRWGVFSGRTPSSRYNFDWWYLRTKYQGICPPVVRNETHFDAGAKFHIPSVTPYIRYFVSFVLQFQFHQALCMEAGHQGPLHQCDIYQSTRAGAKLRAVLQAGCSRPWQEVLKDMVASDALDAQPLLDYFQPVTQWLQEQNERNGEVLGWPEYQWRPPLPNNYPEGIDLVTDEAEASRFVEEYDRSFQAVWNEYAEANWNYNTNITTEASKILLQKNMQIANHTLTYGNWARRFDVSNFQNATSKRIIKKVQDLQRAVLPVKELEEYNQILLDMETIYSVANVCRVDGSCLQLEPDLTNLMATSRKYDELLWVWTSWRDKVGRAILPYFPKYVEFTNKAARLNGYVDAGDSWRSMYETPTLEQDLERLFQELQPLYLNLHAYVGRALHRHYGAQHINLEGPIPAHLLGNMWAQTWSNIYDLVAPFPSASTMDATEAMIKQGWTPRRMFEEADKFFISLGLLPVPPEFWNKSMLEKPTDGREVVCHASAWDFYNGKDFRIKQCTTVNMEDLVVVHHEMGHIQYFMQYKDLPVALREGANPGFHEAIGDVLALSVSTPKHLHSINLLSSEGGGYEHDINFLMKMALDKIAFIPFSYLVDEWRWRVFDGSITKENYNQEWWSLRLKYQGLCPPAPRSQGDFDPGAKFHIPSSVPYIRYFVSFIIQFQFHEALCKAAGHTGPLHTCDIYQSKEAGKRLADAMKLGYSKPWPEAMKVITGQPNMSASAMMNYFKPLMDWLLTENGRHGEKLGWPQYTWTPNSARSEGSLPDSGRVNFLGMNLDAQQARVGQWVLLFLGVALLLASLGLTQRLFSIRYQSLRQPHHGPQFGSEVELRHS
As to the kind of experiment: In vitro inhibitory activity against rabbit lung Angiotensin I converting enzyme at pH 8.3.

Regarding `C[C@H](CS)C(=O)N1CCC[C@H]1C(=O)O` [CAPTOPRIL], the ED50 in the experiment with Canis familiaris was determined as 0.057 mg/kg.

`C[C@H](CSC(=O)C(C)(C)C)C(=O)N(CC(=O)O)C1CCCC1` [PIVOPRIL] returned an ID50 in experiment [1] of 0.058 mg/kg. Besides, the IC50 in experiment [2] turned out to be 3.6 µM. In addition, in the experiment on Canis familiaris, the ED50 came out at 0.17 mg/kg.

In turn, `CCOC(=O)[C@H](CCc1ccccc1)N[C@@H](C)C(=O)N1CCC[C@H]1C(=O)O` came in with an ID50 in experiment [1] of 0.08 mg/kg. For the same molecule, the ED50 in the experiment on Canis familiaris is 0.1 mg/kg.
